Data published in ChEMBL document CHEMBL4000205, “Synthesis and molecular modelling studies of phenyl linked oxadiazole-phenylhydrazone hybrids as potent antileishmanial agents” (Eur J Med Chem, 2017).
pIC50: −log10 of the molar value.

What was measured:
[1] = system: Leishmania major; assay: Antileishmanial activity against promastigote form of Leishmania major JISH118 infected in human THP1 cells by Giemsa staining; format: functional, cell-based; conditions: JISH118, THP-1
Summary of the method: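 THP-1 cells grown in RPMI-1640 with 1% L-glutamine and 10% HIFBS, seeded at 5.0 x 10^4 macrophages/well and made adherent with PMA for 3 days at 37 °C, 5% CO2. Infected with stationary-stage L. major promastigotes (cultured at 26°C in Schneider's medium) at macrophage:parasite 1:5, held at 34 °C for 48 h. Extracellular parasites washed out, compounds added at various concentrations. Activity from % infected cells versus untreated after methanol fixation and Giemsa staining; triplicate.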

[2] = system: THP-1; assay: Cytotoxicity against human THP1 cells; format: cell-based
[3] = Selectivity index, ratio of IC50 for human THP1 cells to IC50 for promastigote form of Leishmania major JISH118 infected in human THP1 cells; format: toxicity, cell-based; conditions: read-out: Ratio IC50
Summary of the method: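 Selectivity index taken as the IC50 in THP-1 cells divided by the antileishmanial IC50 from infected THP-1 macrophages.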

[4] = system: U-937; assay: Cytotoxicity against human U937 cells up to 50 uM; format: cell-based
[5] = system: U-937; assay: Cytotoxicity against human U937 cells; format: cell-based
[6] = system: Leishmania major; assay: Potency index, ratio of pentamidine IC50 to test compound IC50 for promastigote form of Leishmania major JISH118 infected in human THP1 cells; format: functional

Row | Structure (SMILES) | pIC50 [1] | pIC50 [2] | selectivity ratio [3] | Activity [4] | pIC50 [5] | Ratio IC50 [6]
1 | COc1ccccc1-c1nnc(-c2ccc(C(=O)N/N=C/c3cc(O)ccc3O)cc2)o1 | 5.35 | 4.00 | 22.4 | Non-Toxic |  | 
2 | COc1ccccc1-c1nnc(-c2ccc(C(=O)N/N=C/c3ccc(Cl)cc3)cc2)o1 | 4.47 |  |  | Non-Toxic |  | 
3 | COc1ccccc1-c1nnc(-c2ccc(C(=O)N/N=C/c3ccccc3F)cc2)o1 | 5.29 | 3.50 | 60.4 | Non-Toxic |  | 
4 | COc1ccccc1-c1nnc(-c2ccc(C(=O)N/N=C/c3cccc(O)c3O)cc2)o1 | 5.85 | 3.99 | 72.6 | Non-Toxic |  | 
5 | COc1ccccc1-c1nnc(-c2ccc(C(=O)N/N=C/c3ccc([N+](=O)[O-])cc3)cc2)o1 | 4.25 | 3.69 | 3.6 | Non-Toxic |  | 
6 | COc1ccccc1-c1nnc(-c2ccc(C(=O)N/N=C/c3ccc(Cl)cc3Cl)cc2)o1 | 5.29 | 4.10 | 15.4 |  | 4.12 | 
7 | COc1ccc(/C=N/NC(=O)c2ccc(-c3nnc(-c4ccccc4OC)o3)cc2)cc1O | 5.19 | 3.58 | 40.6 | Non-Toxic |  | 
8 | COc1ccccc1-c1nnc(-c2ccc(C(=O)N/N=C/c3ccccn3)cc2)o1 | 5.04 | 4.17 | 7.4 |  | 4.16 | 
9 | COc1ccccc1-c1nnc(-c2ccc(C(=O)N/N=C/c3cccc(F)c3)cc2)o1 | 5.20 | 3.45 | 55.6 | Non-Toxic |  | 
10 | COc1ccccc1-c1nnc(-c2ccc(C(=O)N/N=C/c3ccccc3C)cc2)o1 | 4.47 |  |  | Non-Toxic |  | 
11 | COc1ccccc1-c1nnc(-c2ccc(C(=O)N/N=C/c3ccccc3O)cc2)o1 | 5.38 | 3.68 | 50 | Non-Toxic |  | 
12 | COc1ccccc1-c1nnc(-c2ccc(C(=O)N/N=C/c3ccc(C)cc3)cc2)o1 | 4.53 |  |  | Non-Toxic |  | 
13 | COc1ccccc1-c1nnc(-c2ccc(C(=O)N/N=C/c3c(O)cc(O)cc3O)cc2)o1 | 5.32 | 4.91 | 2.6 |  | 4.82 | 
14 | COc1ccccc1-c1nnc(-c2ccc(C(=O)N/N=C/c3ccncc3)cc2)o1 | 4.41 | 3.76 | 4.5 | Non-Toxic |  | 
15 | COc1ccc(O)c(/C=N/NC(=O)c2ccc(-c3nnc(-c4ccccc4OC)o3)cc2)c1 | 4.79 | 3.52 | 18.6 | Non-Toxic |  | 
16 | COc1ccccc1-c1nnc(-c2ccc(C(=O)N/N=C/c3ccc(O)cc3)cc2)o1 | 5.13 | 3.58 | 35 | Non-Toxic |  | 

Row | Structure (SMILES) | pIC50 [1] | pIC50 [2] | selectivity ratio [3] | Activity [4] | pIC50 [5] | Ratio IC50 [6]
17 | COc1ccccc1-c1nnc(-c2ccc(C(=O)N/N=C/c3cccc([N+](=O)[O-])c3)cc2)o1 | 4.13 | 3.93 | 1.6 | Non-Toxic |  | 
18 | COc1ccccc1-c1nnc(-c2ccc(C(=O)N/N=C/c3ccc(O)cc3O)cc2)o1 | 5.42 | 3.98 | 27.5 | Non-Toxic |  | 
19 | COc1ccccc1-c1nnc(-c2ccc(C(=O)N/N=C/c3ccccc3Cl)cc2)o1 | 4.54 |  |  | Non-Toxic |  | 
20 | COc1ccc(/C=N/NC(=O)c2ccc(-c3nnc(-c4ccccc4OC)o3)cc2)c(O)c1 | 5.18 | 3.51 | 46.6 | Non-Toxic |  | 
21 | COc1ccccc1-c1nnc(-c2ccc(C(=O)N/N=C/c3cccnc3)cc2)o1 | 4.33 | 3.78 | 3.6 | Non-Toxic |  | 
22 | COc1ccccc1-c1nnc(-c2ccc(C(=O)N/N=C/c3ccc(O)c(O)c3)cc2)o1 | 6.02 | 4.00 | 105 | Non-Toxic |  | 7
23 | COc1ccccc1-c1nnc(-c2ccc(C(=O)N/N=C/c3cccc(Cl)c3)cc2)o1 | 4.68 |  |  | Non-Toxic |  | 
24 | COc1ccccc1-c1nnc(-c2ccc(C(=O)N/N=C/c3cccc(C)c3)cc2)o1 | 4.40 |  |  | Non-Toxic |  | 
25 | COc1ccccc1-c1nnc(-c2ccc(C(=O)N/N=C/c3cc(O)c(O)cc3O)cc2)o1 | 6.01 | 5.27 | 5.5 |  | 5.13 | 
26 | COc1cccc(/C=N/NC(=O)c2ccc(-c3nnc(-c4ccccc4OC)o3)cc2)c1 | 4.10 |  |  | Non-Toxic |  | 
27 | COc1ccccc1-c1nnc(-c2ccc(C(=O)N/N=C/c3ccc(F)cc3)cc2)o1 | 4.85 | 3.37 | 30.1 | Non-Toxic |  | 
28 | COc1ccc(/C=N/NC(=O)c2ccc(-c3nnc(-c4ccccc4OC)o3)cc2)cc1 | 4.13 |  |  | Non-Toxic |  | 
29 | COc1ccccc1-c1nnc(-c2ccc(C(=O)N/N=C/c3cccc(O)c3)cc2)o1 | 4.74 | 3.40 | 22 | Non-Toxic |  | 
30 | COc1ccccc1-c1nnc(-c2ccc(C(=O)N/N=C/c3ccccc3[N+](=O)[O-])cc2)o1 | 4.19 | 3.79 | 2.5 | Non-Toxic |  | 
31 | N=C(N)c1ccc(OCCCCCOc2ccc(C(=N)N)cc2)cc1 [PENTAMIDINE] |  | 5.11 | 1.1 |  | 5.22 | 
